# Sampled rows, rich in hits. Any-hit rate of the full collection: about 1.3%.
# PKD1 kinase inh – inhibitors of human PKD1 kinase, biochemical, fluorescence polarization; Serine/threonine-protein kinase D1 (Homo sapiens), Q15139; PKD1 kinase fluorescence polarization assay; inhibition, % (no concentration beside the values); 200,000 compounds, 0.056% hits; in the data active = inhibition above about 50%
# Target sequence (Q15139 whole entry, looked up): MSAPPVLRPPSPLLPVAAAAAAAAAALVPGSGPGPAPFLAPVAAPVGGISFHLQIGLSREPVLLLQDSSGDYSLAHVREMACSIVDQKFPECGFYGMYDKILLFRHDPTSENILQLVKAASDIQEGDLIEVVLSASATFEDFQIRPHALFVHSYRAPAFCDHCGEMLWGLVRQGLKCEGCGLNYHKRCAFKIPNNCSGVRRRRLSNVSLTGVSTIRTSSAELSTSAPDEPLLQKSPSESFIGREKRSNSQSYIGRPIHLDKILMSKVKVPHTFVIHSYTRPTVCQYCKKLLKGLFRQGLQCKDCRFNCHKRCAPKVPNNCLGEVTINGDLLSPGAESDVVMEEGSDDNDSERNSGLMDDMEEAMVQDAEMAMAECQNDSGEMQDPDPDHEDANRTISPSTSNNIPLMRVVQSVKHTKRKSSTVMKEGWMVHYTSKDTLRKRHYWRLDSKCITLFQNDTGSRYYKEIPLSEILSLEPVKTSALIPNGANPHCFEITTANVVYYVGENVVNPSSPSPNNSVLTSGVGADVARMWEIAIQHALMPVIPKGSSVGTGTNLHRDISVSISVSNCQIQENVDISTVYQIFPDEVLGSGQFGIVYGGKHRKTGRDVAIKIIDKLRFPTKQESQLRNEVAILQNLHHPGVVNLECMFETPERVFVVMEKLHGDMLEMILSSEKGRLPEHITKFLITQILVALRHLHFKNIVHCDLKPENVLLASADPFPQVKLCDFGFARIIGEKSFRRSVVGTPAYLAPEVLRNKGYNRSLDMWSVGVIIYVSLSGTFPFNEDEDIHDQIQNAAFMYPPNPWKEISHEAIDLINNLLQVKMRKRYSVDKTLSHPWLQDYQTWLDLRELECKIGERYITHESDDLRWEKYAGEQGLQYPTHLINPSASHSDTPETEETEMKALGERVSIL
# PERK inh – block of dimerizer-induced PERK translation repression, primary screen, PERK inhibitor project, CHO PERK-DD cells, SEAP luminescence, HTS | Eukaryotic translation initiation factor 2-alpha kinase 3 (Homo sapiens), Q9NZJ5 | CHO PERK-DD fusion, SEAP luminescence translation reporter | inhibition, % at 5.6 µM | 220,000 compounds, 0.17% hits | AID 1416, 2008;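 active = inhibition above the mean inhibition of all tested compounds plus 3 SD, set separately per screening campaign, cut at about 2.9% in these data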;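 also: PERK kinase domain activated by AP20187 dimerizer at 100 nM; 0% = DMSO with dimerizer and 100% = rapamycin at 8.4 µM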
# Rad51 HR inh – human RAD51 strand exchange inhibitors, primary screen, biochemical, fluorescence | 200,000 compounds, 0.085% hits | hRad51 DNA strand exchange, fluorescence dequenching | inhibition, % at 10 µM | DNA repair protein RAD51 homolog 1 (Homo sapiens), Q06609;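 active = inhibition above 40% at the single screening dose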;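 also: 0% = DMSO control wells and 100% = blanks with heterologous ssDNA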
#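 Test system: preformed human Rad51 ssDNA filaments. Compound dosing: single dose, 10 µM final compound. Incubation: filaments 15 min 37 °C, then compound 30 min. Technique: FRET fluorescence dequenching, excitation 485 nm, emission 520 nm. Read-out basis: percent inhibition from fluorescence, normalised to plate control and blank means. Benchmarks: plate controls and plate blanks.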
# Hck Nef HTS – inhibitors of Nef-activated human Hck kinase, primary screen, biochemical, Z-Lyte FRET, 384-well, Hck-YEEI | Tyrosine-protein kinase HCK (Homo sapiens), P08631 | Recombinant Hck-YEEI plus Nef, Z-Lyte FRET kinase assay | inhibition, % at 20 µM | 220,000 compounds, 0.68% hits;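 active = Hck-Nef kinase inhibition above about 50%, limit read from the data; inactive = inhibition below that limit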;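 also: 0% = DMSO with Hck plus Nef and 100% = Hck alone without Nef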
# TAG inh – inhibitors of triacylglycerol accumulation, primary screen, cell-based, uHTS, fluorescence, H9c2; H9c2 cells, Nile Red lipid (TAG) fluorescence; cells loaded with 200 µM oleic acid; inhibition, % at 12.5 µM; 230,000 compounds, 0.66% hits; AID 651582, 2012;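 active = pattern-corrected inhibition of lipid staining of at least 50% with the nuclear-stain viability signal not falling by more than 50%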;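 also: 0% = DMSO wells and 100% = triacsin C control wells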
# MDM2 E3 inh – MDM2-luciferase reporter signal enhancers, primary screen, MDM2 E3 ligase inhibitor project, cell-based, luminescence, 1536-well | signal enhancement, % at 5 µM | 210,000 compounds, 0.11% hits | AID 1230, 2008 | cell-based MDM2 ubiquitination luciferase reporter, 2 h; 0 = plate control, 100 = twice control, blank-subtracted | E3 ubiquitin-protein ligase Mdm2 (Homo sapiens), Q00987;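 active = signal enhancement of 30% or more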;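 also: luminescence tracks abundance of the self-degrading MDM2-luciferase fusion protein; higher signal means inhibition of MDM2 E3 ligase activity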
#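 Timing – 2 h compound exposure at 37 °C · Assay system – mammalian cells stably expressing self-ubiquitinating, self-degrading MDM2 E3–luciferase fusion · Amount – 2000 cells seeded into each well · Measure – % luminescence enhancement versus blank-corrected plate control mean · Measured by – SteadyLite luminescence, 15 min reagent step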
# PKD FP artifact – fluorescence polarization interference in PKD1 assay, artefact control for PKD1 inhibitor project, biochemical, 140K library. 85 tested, under 10 active. inhibition, % at 10 µM. PKD1 FP assay interference counter-screen. shares compounds with PKD1 kinase inh; call rule not given here
# * = called active by the depositor; i = inactive; . = not tested or not shown; + = active, no number.
SMILES,PKD1 kinase inh,PERK inh,Rad51 HR inh,Hck Nef HTS,TAG inh,MDM2 E3 inh,others
CCOC(=O)CNC(=O)Nc1nnc(-c2ccc(OCC)cc2)o1,1,0,-3,13,-6,-8,
CCC(=O)Nc1ccc2ccccc2c1,-9,1,-1,1,.,0,
Clc1cncc(Cl)c1N/N=C/c1ccncc1,91*,1,12,7,.,-36,PKD FP artifact=-24
CCN1C(=O)[C@H]2[C@@H](c3ccc(-c4cccc(Cl)c4)cc3)N[C@@](CC(C)C)(C(=O)OC)[C@H]2C1=O,.,.,.,.,29,.,
Cc1[nH]c2ccccc2c1C(=O)COC(=O)c1ccc2c(=O)n3c(nc2c1)CCC3,-3,1,.,-2,9,.,
O=C(Cn1nnc(-c2cccs2)n1)NCc1ccccc1,-2,1,10,1,-10,-9,
O=C1CC(N2CCN(c3ccccc3Cl)CC2)C(=O)N1c1cccc(F)c1 (stereo unspecified),109*,1,-5,1,-18,1,PKD FP artifact=-11
CC12CCC(=O)N1c1c(sc3nc(N4CCOCC4)c4c(c13)CCCC4)C(=O)N2 (stereo unspecified),-5,0,-9,61*,-4,10,
COc1cc(/C=C(/C#N)c2nc(-c3cc4ccccc4oc3=O)cs2)cc([N+](=O)[O-])c1O,.,2,0,114*,.,-4,
Nc1nnc(SCCCC(=O)c2ccc(F)cc2)s1,65*,0,2,1,.,-11,PKD FP artifact=-11
COc1cccc(CNC(=O)CN2C(=O)CSc3ccc(S(=O)(=O)N4CCCC4)cc32)c1,-6,0,.,3,0,.,
O=C(COc1ccccc1)NCC(=O)Nc1cccc(S(=O)(=O)NC2=NCCC2)c1,-10,1,1,17,-11,-11,
CCOc1cc(N2CCOCC2)c(OCC)cc1NC(=O)c1cnccn1,.,.,.,.,10,.,
CN(C)CCCNS(=O)(=O)c1cc(Cl)ccc1Cl,6,0,1,1,.,-7,
CCN(CC)S(=O)(=O)c1cc(C(=O)Nc2cc(Cl)ccc2N2CCN(C)CC2)ccc1Cl,5,0,-4,3,.,-5,
N/C(=N\N=C\c1ccc([N+](=O)[O-])cc1)c1nonc1N,.,3.4*,10,15,-16,-21,
Nc1nc2ccccc2n1/N=C/c1ccc([N+](=O)[O-])s1,52*,0,-2,2,.,-23,PKD FP artifact=-12
O=C(/C=C/c1cccs1)N1CCN(c2ccc(O)cc2)CC1,0,1,41*,24,-9,3,
CCC(=O)OCC(=O)N=c1sccn1Cc1ccccc1Cl,.,.,.,.,1,.,
CCOc1cc(C(N)=O)cc(Br)c1OC,-6,4.9*,-13,7,-9,-11,
CCOC(=O)c1cnc2ccc(C(=O)OC)cc2c1Nc1ccc(C(=O)O)cc1,1,1,14,20,1,-9,
NC(=O)c1c(/N=C/c2cccs2)sc2c1CCCC2,.,1,.,16,-6,-7,
CCn1c(CSc2ncccn2)nnc1SCC(=O)N1CCc2ccccc21,99*,-1,.,2,.,-11,PKD FP artifact=-13
O=C1NCCCc2c1oc1ccc(O)cc21,100*,1,-5,1,-1,-15,PKD FP artifact=-12
Fc1ccc(-n2nnnc2-c2cnc(-c3cccs3)nc2C(F)(F)F)cc1,1,1,4,-1,-12,-36,
SMILES,PKD1 kinase inh,PERK inh,Rad51 HR inh,Hck Nef HTS,TAG inh,MDM2 E3 inh,others
COc1ccc(F)cc1C(=O)C1CCCN(C(=O)c2cccc(N(C)C)c2)C1 (stereo unspecified),3,0,.,-21,0,-13,
CC(C)C(C)NC(=O)COC(=O)c1cc(S(=O)(=O)N(C)C)ccc1N1CCCC1 (stereo unspecified),-6,0,13,22,.,-6,
CCC(=O)Nc1c2c(nn1-c1ccccc1C)CSC2,81*,1,8,1,.,-2,PKD FP artifact=-9
CN(C)CCCNS(=O)(=O)c1ccc(N2CCC(c3ccc(Cl)cc3)=N2)cc1,-2,0,3,+,.,-14,
NC(N)=NC(=O)c1nc(Cl)c(N)nc1N,80*,1,-11,2,8,.,PKD FP artifact=-1
COc1ccc([N+](=O)[O-])cc1NC(=O)c1cc(C)c(C)o1,-4,2,1,21,-6,-3,
C[C@H](CO)N1C[C@H](C)[C@@H](CN(C)C(=O)NC2CCCCC2)Oc2ccc(NC(=O)C3CC3)cc2C1=O,.,.,.,.,11,.,
O=S(=O)(O)c1ccc(N2N=C(c3ccccc3)CC2c2ccccc2)cc1 (stereo unspecified),-6,1,-2,85*,7,-12,
Cc1c(N/N=C(\C#N)C(=O)c2ccccc2)c(=O)n(-c2ccccc2)n1C,55*,0,.,2,.,-3,PKD FP artifact=3
Cc1ccc(N=Nc2ccc(O)c3ncccc23)cc1,-13,1,4,1,87*,12,
O=C(c1cc(-c2ccccc2)nc2ccccc12)N1CCN(c2ccccn2)CC1,93*,-1,-4,5,-1,-16,PKD FP artifact=-13
COc1ccc(-c2oc(=O)c3cc(OC)c(OC)cc3c2/C=C/c2cccc([N+](=O)[O-])c2)cc1,.,.,.,.,35,.,
O=C(O)c1ccc(N/N=C/c2ccc(-c3ccccc3Cl)o2)cc1,.,1,.,67*,68*,-39,
O=C(CN1CCCC1)Nc1c2c(nc3ccccc13)N(Cc1ccccc1)CC2,100*,-1,-3,3,.,-22,PKD FP artifact=-9
Cc1ccc(C(=O)NNC2=Nc3cccc4cccc2c34)cc1,54*,-1,-4,0,.,-6,PKD FP artifact=-8
COc1ccc(-c2sc3ccccc3c2-c2ccc(OCCN(C)C)cc2)cc1,.,.,.,.,63*,.,
COCCn1c(-c2ccc(OC)cc2)cnc1SCC(=O)Nc1cccc2ccccc12,7,-1,-4,-2,.,-1,

# Bioassay records from PubChem BioAssay.
